Assay results from ChEMBL document CHEMBL1145212, “Fluorinated diaryl sulfides as serotonin transporter ligands: synthesis, structure-activity relationship study, and in vivo evaluation of fluorine-18-labeled compounds as PET imaging agents” (J Med Chem, 2005).

Assays:
Rattus norvegicus [1] = experiment: Biodistribution of [18F]AFE in rat hippocampus at 30 min postinjection in vivo; assay type: ADME, organism-based; details: 0.5 h
In short: (§1)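 Male Sprague-Dawley rats, three per group, received ~20 µCi of the F-18 radioligand in saline by tail-vein injection. Rats were anesthetized with CO2 and decapitated at 10, 30, 60, 90 or 120 min. Blood and brain regions were weighed and gamma-counted. %ID/g was decay- and tail-residual-corrected against F-18 standards made from the injectate and reported as mean ± SD.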

Rattus norvegicus [2] = experiment: Biodistribution of [18F]AFE in rat striatum at 120 min postinjection in vivo; assay type: ADME, organism-based; details: 2 h; in short: as §1
Rattus norvegicus [3] = experiment: Biodistribution of [18F]AFE in rat cerebellum at 10 min postinjection in vivo; assay type: ADME, organism-based; in short: as §1
Rattus norvegicus [4] = species: Rattus norvegicus; experiment: Specific binding of [18F]-AFA in thalamus of rat pretreated with compound 7e; n=3; assay type: functional
Rattus norvegicus [5] = experiment: Biodistribution of [18F]AFE in rat blood at 90 min postinjection in vivo; assay type: ADME, organism-based; details: 1.5 h; in short: as §1
Rattus norvegicus [6] = experiment: Biodistribution of [18F]AFE in rat thalamus at 60 min postinjection in vivo; assay type: ADME, organism-based; details: 1 h; in short: as §1
Rattus norvegicus [7] = experiment: Biodistribution of [18F]AFE in rat blood at 120 min postinjection in vivo; assay type: ADME, organism-based; details: 2 h; in short: as §1
Rattus norvegicus [8] = experiment: Biodistribution of [18F]AFE in rat thalamus at 120 min postinjection in vivo; assay type: ADME, organism-based; details: 2 h; in short: as §1
Rattus norvegicus [9] = experiment: Biodistribution of [18F]-AFE in rat frontal cortex at 30 min postinjection in vivo; assay type: ADME, organism-based; details: 0.5 h
In short: (§2)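 Male Sprague-Dawley rats, three per time point, received the F-18 radioligand in saline (~20 µCi per rat at injection) by tail vein. Under CO2 anesthesia they were decapitated at 10, 30, 60, 90 or 120 min. Blood and dissected brain regions were weighed and gamma counted. Activity was decay-corrected, and injected dose was corrected for tail residual activity. Uptake was expressed as %ID/g versus injectate standards, mean ± SD.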

Rattus norvegicus [10] = experiment: Biodistribution of [18F]AFE in rat cerebellum at 60 min postinjection in vivo; assay type: ADME, organism-based; details: 1 h; in short: as §1
Rattus norvegicus [11] = experiment: Biodistribution of [18F]-AFE in rat striatum 60 min postinjection in vivo; assay type: ADME, organism-based; details: 1 h; in short: as §2
Rattus norvegicus [12] = species: Rattus norvegicus; experiment: Specific binding of [18F]AFA in hippocampus of rat pretreated with compound 7e; n=3; assay type: functional
Rattus norvegicus [13] = experiment: Biodistribution of [18F]AFE in rat frontal cortex at 90 min postinjection in vivo; assay type: ADME, organism-based; details: 1.5 h; in short: as §1
Rattus norvegicus [14] = experiment: Biodistribution of [18F]AFE in rat cerebellum at 90 min postinjection in vivo; assay type: ADME, organism-based; details: 1.5 h; in short: as §1
Rattus norvegicus [15] = experiment: Biodistribution of [18F]AFE in rat hypothalamus at 60 min postinjection in vivo; assay type: ADME, organism-based; details: 1 h; in short: as §1
Rattus norvegicus [16] = experiment: Biodistribution of [18F]AFE in rat blood at 10 min postinjection in vivo; assay type: ADME, organism-based; in short: as §1
Rattus norvegicus [17] = experiment: Biodistribution of [18F]AFE in rat hypothalamus at 30 min postinjection in vivo; assay type: ADME, organism-based; details: 0.5 h; in short: as §1
Rattus norvegicus [18] = experiment: Biodistribution of [18F]AFE in rat hypothalamus at 120 min postinjection in vivo; assay type: ADME, organism-based; details: 2 h; in short: as §1
Rattus norvegicus [19] = experiment: Biodistribution of [18F]AFE in rat frontal cortex at 10 min postinjection in vivo; assay type: ADME, organism-based; in short: as §1
Rattus norvegicus [20] = experiment: Biodistribution of [18F]AFE in rat hippocampus at 10 min postinjection in vivo; assay type: ADME, organism-based; in short: as §1
Rattus norvegicus [21] = experiment: Biodistribution of [18F]AFE in rat hippocampus at 120 min postinjection in vivo; assay type: ADME, organism-based; details: 2 h; in short: as §1
Rattus norvegicus [22] = experiment: Biodistribution of [18F]AFE in rat hypothalamus at 10 min postinjection in vivo; assay type: ADME, organism-based; in short: as §1
Rattus norvegicus [23] = experiment: Biodistribution of [18F]AFE in rat thalamus at 90 min postinjection in vivo; assay type: ADME, organism-based; details: 1.5 h; in short: as §1
Rattus norvegicus [24] = experiment: Biodistribution of [18F]-AFE in rat striatum at 90 min postinjection in vivo; assay type: ADME, organism-based; details: 1.5 h; in short: as §2
Rattus norvegicus [25] = experiment: Biodistribution of [18F]AFE in rat hippocampus at 90 min postinjection in vivo; assay type: ADME, organism-based; details: 1.5 h; in short: as §1
Rattus norvegicus [26] = experiment: Biodistribution of [18F]-AFE in rat blood at 30 min postinjection in vivo; assay type: ADME, organism-based; details: 0.5 h; in short: as §2
Rattus norvegicus [27] = experiment: Biodistribution of [18F]AFE in rat frontal cortex at 120 min postinjection in vivo; assay type: ADME, organism-based; details: 2 h; in short: as §1
Rattus norvegicus [28] = experiment: Biodistribution of [18F]AFE in rat thalamus at 30 min postinjection in vivo; assay type: ADME, organism-based; details: 0.5 h; in short: as §1
Rattus norvegicus [29] = experiment: Biodistribution of [18F]-AFE in rat striatum at 10 min postinjection in vivo; assay type: ADME, organism-based; in short: as §2
Rattus norvegicus [30] = experiment: Biodistribution of [18F]-AFE in rat cerebellum at 120 min postinjection in vivo; assay type: ADME, organism-based; details: 2 h; in short: as §2
Rattus norvegicus [31] = experiment: Biodistribution of [18F]AFE in rat thalamus at 10 min postinjection in vivo; assay type: ADME, organism-based; in short: as §1
Rattus norvegicus [32] = species: Rattus norvegicus; experiment: Specific binding of [18F]AFA in hypothalamus of rat pretreated with compound 7e; n=3; assay type: functional
Rattus norvegicus [33] = species: Rattus norvegicus; experiment: Specific binding of [18F]AFA in striatum of rat pretreated with compound 7e; n=3; assay type: functional
Rattus norvegicus [34] = experiment: Biodistribution of [18F]AFE in rat striatum at 30 min postinjection in vivo; assay type: ADME, organism-based; details: 0.5 h; in short: as §1
Rattus norvegicus [35] = experiment: Biodistribution of [18F]AFE in rat hypothalamus at 90 min postinjection in vivo; assay type: ADME, organism-based; details: 1.5 h; in short: as §1
Rattus norvegicus [36] = experiment: Biodistribution of [18F]AFE in rat frontal cortex at 60 min postinjection in vivo; assay type: ADME, organism-based; details: 1 h; in short: as §1
Rattus norvegicus [37] = experiment: Biodistribution of [18F]AFE in rat hippocampus at 60 min postinjection in vivo; assay type: ADME, organism-based; details: 1 h; in short: as §1
Rattus norvegicus [38] = species: Rattus norvegicus; experiment: Specific binding of [18F]AFA in frontal cortex of rat pretreated with compound 7e; n=3; assay type: functional
Rattus norvegicus [39] = experiment: Biodistribution of [18F]AFE in rat blood at 60 min postinjection in vivo; assay type: ADME, organism-based; details: 1 h; in short: as §1
Rattus norvegicus [40] = experiment: Biodistribution of [18F]-AFE in rat cerebellum at 30 min postinjection in vivo; assay type: ADME, organism-based; details: 0.5 h; in short: as §2

Biodistribution (Rattus norvegicus [1]): 0.27 %ID/g
Biodistribution (Rattus norvegicus [2]): 0.08 %ID/g
Biodistribution (Rattus norvegicus [3]): 0.28 %ID/g
Biodistribution (Rattus norvegicus [5]): 0.04 %ID/g
Biodistribution (Rattus norvegicus [6]): 0.27 %ID/g
Biodistribution (Rattus norvegicus [7]): 0.02 %ID/g
Biodistribution (Rattus norvegicus [8]): 0.13 %ID/g
Biodistribution (Rattus norvegicus [9]): 0.32 %ID/g
Biodistribution (Rattus norvegicus [10]): 0.06 %ID/g
Biodistribution (Rattus norvegicus [11]): 0.21 %ID/g
Biodistribution (Rattus norvegicus [13]): 0.08 %ID/g
Biodistribution (Rattus norvegicus [14]): 0.03 %ID/g
Biodistribution (Rattus norvegicus [15]): 0.24 %ID/g
Biodistribution (Rattus norvegicus [16]): 0.25 %ID/g
Biodistribution (Rattus norvegicus [17]): 0.41 %ID/g
Biodistribution (Rattus norvegicus [18]): 0.1 %ID/g
Biodistribution (Rattus norvegicus [19]): 0.62 %ID/g
Biodistribution (Rattus norvegicus [20]): 0.38 %ID/g
Biodistribution (Rattus norvegicus [21]): 0.07 %ID/g
Biodistribution (Rattus norvegicus [22]): 0.51 %ID/g
Biodistribution (Rattus norvegicus [23]): 0.17 %ID/g
Biodistribution (Rattus norvegicus [24]): 0.1 %ID/g
Biodistribution (Rattus norvegicus [25]): 0.09 %ID/g
Biodistribution (Rattus norvegicus [26]): 0.13 %ID/g
Biodistribution (Rattus norvegicus [27]): 0.06 %ID/g
Biodistribution (Rattus norvegicus [28]): 0.39 %ID/g
Biodistribution (Rattus norvegicus [29]): 0.51 %ID/g
Biodistribution (Rattus norvegicus [30]): 0.02 %ID/g
Biodistribution (Rattus norvegicus [31]): 0.58 %ID/g
Biodistribution (Rattus norvegicus [34]): 0.33 %ID/g
Biodistribution (Rattus norvegicus [35]): 0.14 %ID/g
Biodistribution (Rattus norvegicus [36]): 0.19 %ID/g
Biodistribution (Rattus norvegicus [37]): 0.17 %ID/g
Biodistribution (Rattus norvegicus [39]): 0.07 %ID/g
Biodistribution (Rattus norvegicus [40]): 0.13 %ID/g
SMILES: CN(C)Cc1ccccc1Sc1ccc(CC[18F])cc1N
Specific binding (Rattus norvegicus [4]): 1.06 %ID/g
Specific binding (Rattus norvegicus [12]): 0.65 %ID/g
Specific binding (Rattus norvegicus [32]): 1.21 %ID/g
Specific binding (Rattus norvegicus [33]): 0.61 %ID/g
Specific binding (Rattus norvegicus [38]): 0.48 %ID/g
